INS-1E GSIS act – GLuc luminescence reporter in INS-1E cells, primary screen for activators of glucose-dependent secretion of insulin; INS-1E GLuc reporter insulin secretion, 2-3 h; hit rate 0.61% among 370,000; activation, % at 16.6 µM; AID 743287;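 active means lowest replicate activation of at least 40%, so every replicate reaches that level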;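 further: 0% = median of neutral control wells and 100% = median of IBMX positive control wells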
HIV Env fusion – HIV envelope-mediated fusion inhibition; hit rate 1.1% among 360,000; AID 651610; inhibition, % at 12.3 µM; HeLa-JRFL Env/CEM21 cell fusion, luciferase;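 active means mean replicate inhibition score of at least 50 and every replicate individually at or above 50; inconclusive means only one of the two criteria met; inactive means mean below 50 and not all replicates reaching 50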;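 further: 0% = plate neutral controls and 100% = maraviroc near 300 nM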
Cneo AK release – causes C. neoformans cell lysis | adenylate kinase release luminescence, 4 h; normalised: neutral wells 0, clomiphene wells 100 | lysis activity, % at 15 µM | hit rate 0.2% among 360,000;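 active means mean lysis activity across replicates of at least 80%, whatever share of replicates individually reach that level; inactive means mean lysis activity below 80%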
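Assay system: log-phase C. neoformans yeast / Quantity: yeast cell density of 5 × 10^6 cells/mL / Medium: fresh YPD growth medium / Compound: single dose / Timing: static 4 h at 37 °C with compound, 1 h detection / Measured by: adenylate kinase release luminescence / Read-out: lysis from increased AK signal / Benchmarks: Clomiphene as positive lysis control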
Ecoli rRNA inh – inhibitors of bacterial rRNA selective over humanized ribosomes; E. coli WT GFP vs humanized-ribosome RFP mutants, fluorescence, 24 h; active compounds read low; DMSO median 0, no signal -100; GFP signal change (wild-type ribosome), % (concentration not given with the values); hit rate 1.6% among 350,000; AID 720706;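 active means significant combined selectivity score with lowered wild-type GFP, culture density cut under 30%, mutant RFP and density less affected; inactive means any of these conditions unmet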
CFTR F508del cor – CFTR F508del correction in bronchial cells; CFBE cells, YFP halide quenching; stimulated with forskolin plus potentiator P3; % fluorescence drop versus neutral controls; activity (quench increase), % at 7.58 µM; hit rate 0.36% among 350,000; AID 720511;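 active means mean added fluorescence quench of at least 8% versus neutral control, with both replicates also reaching 8%; inconclusive means only one of the mean or replicate conditions met; inactive means mean below 8% and not both replicates reaching 8%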;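 further: cells transiently co-express mutant CFTR-F508del with the halide-sensitive YFP; corrector assay measuring rescue of mutant channel to the surface after 24 h compound exposure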
miR-122 sensor – blocks miR-122 activity in Huh7 sensor cells | Huh7 miR-122 Renilla luciferase sensor, 48 h; neutral wells = 0, positive control = 100 | activation (reporter increase), % at 12.5 µM | hit rate 0.3% among 340,000;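 active means mean replicate activation score at least 90 and every replicate individually at or above 90; inconclusive means only one of the two criteria met; inactive means neither criterion met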;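 further: higher luciferase means less miR-122 activity so hits act as miR-122 inhibitors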
Starred values were filed as active, the others as inactive; ? = inconclusive; / = not tested or not shown; [ ] = another dose, or the depositor's remark. Hits are enriched below; roughly 3.1% of the tested compounds scored in any of these assays.

SMILES	INS-1E GSIS act	HIV Env fusion	Cneo AK release	Ecoli rRNA inh	CFTR F508del cor	miR-122 sensor
CCn1c(=O)c(CCC(=O)N2CCN(c3ccccn3)CC2)c(C)c2c(C)nn(-c3cccc(C)c3)c21	9	58*	-1	4	-1	-4
c1ccc(-c2nnnn2-c2ccccc2)cc1	8	-34	0	16	-1	/
C/C(=N\OC(=O)c1c(-c2ccccc2Cl)noc1C)c1ccncc1	-3	21	/	-23*	1	/
O=C(C[C@H]1CC[C@H]2[C@@H](COC[C@@H](O)CN2Cc2nccs2)O1)NCc1ccc(Cl)cc1	-2	/	2	-3	0	4[16.7 µM]
COc1ccc(Oc2nc3c(c(=O)n(C)c(=O)n3C)n2C)cc1	18	?	0	14	1	1
C[C@@H]1CN([C@H](C)CO)C(=O)c2cc(/C=C/c3ccccc3)cnc2O[C@H]1CN(C)C(=O)c1cnccn1	28	2[16.7 µM]	-10	-4	0	-7[16.7 µM]
COc1ccc(N2CC(O)=C(c3nc4ccccc4s3)C2=N)c(OC)c1	/	-1	2	/	/	102*
O=C(Nc1ccc(Cl)c(Cl)c1)N[C@@H]1CC[C@H](CCn2cc(C3CCCC3)nn2)O[C@H]1CO	-29	/	/	-56	2	/
Oc1ccc2ccccc2c1CNc1ccc2ccccc2c1	-9	-14	4	-58	-1	20
Cc1cccc(CN2CCSCC2)c1	-2	9	-10	13	-2	1
C[C@@H]1CN([C@@H](C)CO)C(=O)c2cccc(NC(=O)c3cnccn3)c2O[C@H]1CN(C)Cc1ccc(C(F)(F)F)cc1	-12	26[16.7 µM]	61	-6	2	152*[16.7 µM]
COc1ccc(-c2ccc3oc(-c4ccc(OC)cc4)c(C#CCCO)c3c2)cc1	67*	-3	0	-1	0	22
Cc1noc(C)c1NC(=O)N(C)C[C@H]1Oc2ccc(N(C)C)cc2C(=O)N([C@H](C)CO)C[C@@H]1C	15	20[16.7 µM]	102*	-1	2	30[16.7 µM]
CC(C)NC(=O)N(C)C[C@@H]1Oc2ccc(N(C)C)cc2CC(=O)N(C)C[C@H]1C	6	/	/	-1	/	/
Cc1cc(C)nc(N/N=C/C(Cl)=C/c2ccccc2)n1	-8	/	/	-26*	-1	3
OC[C@@H]1CN(Cc2ccc(-c3ccccc3)cc2)C[C@H](n2cnc3c(Nc4ccccc4)ncnc32)O1	-18	14	0	-7	-4	-9
C[C@H](CO)N1C[C@H](C)[C@@H](CN(C)Cc2ccc(F)cc2)Oc2ncc(C#CCN(C)C)cc2C1=O	12	-10[16.7 µM]	-2	-2	-1	-4[16.7 µM]
O=C1Nc2ccc(S(=O)(=O)NCCC3=CCCCC3)c3cccc1c23	/	/	-12	/	/	117*
Cn1c(CSCc2ccc(F)cc2)n[nH]c1=S	-5	8	-1	7	-4	-1
O=C(NC(=S)NNC(=O)c1ccccc1F)c1cccnc1	-7	0	0	-19*	/	-1
Cc1ccc2c(C)c(C(=O)N3CCN(Cc4ccccn4)CC3)oc2c1C	13	30	82*	-7	0	/
CCOC(=O)c1nc(C)sc1-c1ccnn1S(=O)(=O)c1ccccc1C(F)(F)F	/	-6	0	/	9.8*	1
CN(C)C(=O)c1ccc(-c2ccc3c(c2)[C@@H]2[C@@H](CCN2Cc2cncnc2)[C@@H](CO)N3)cc1	7	/	-3	0	1	-14[16.7 µM]
COc1ccc(CC(=O)N2CCc3ccccc3C2)cc1	-11	-5	-3	2	-2	/
COc1ccc(C(=O)OCn2nnc3ccccc3c2=O)cc1OC	/	/	-1	/	/	-4
SMILES	INS-1E GSIS act	HIV Env fusion	Cneo AK release	Ecoli rRNA inh	CFTR F508del cor	miR-122 sensor
CCOc1cc(C)c(S(=O)(=O)Nc2ccc(F)cc2)cc1C	-16	40	1	/	/	304*
C=CCNc1nc(Nc2ccc(OC)cc2)nc(OC)n1	9	-59	0	/	/	1
COC(=O)C1CCN(C(=O)c2ccc(Cl)c(S(=O)(=O)NCc3cccnc3)c2)CC1	/	-79	-2	/	/	-5
CC(=O)N(C)C[C@@H]1Oc2cc(C3=CCCCC3)ccc2S(=O)(=O)N([C@@H](C)CO)C[C@H]1C	2	15[16.7 µM]	/	0	-1	3[16.7 µM]
COc1ccc(CCN2C(=O)C=CC2=O)cc1OC	205*	4	/	6	0	-1
COc1ccc(/C=C/c2c(-c3cccc(C)c3)oc3ccc(N4CCOCC4)cc23)cc1	-1	36	-3	8	-1	12
O=C1CCC(=O)N[C@@H](c2ccccc2)C/C=C\CCN1	6	/	/	6	/	/
CCC(=O)N1[C@H](CO)[C@H](c2ccc(C3=CCCCC3)cc2)[C@H]1CNCC1CCC1	-4	/	/	2	1	/
CCN1CCN(C(c2cc3cccc(C)c3[nH]c2=O)c2nnnn2Cc2ccccc2)CC1 (centres undefined)	/	-51	-2	/	/	-14
CC(C)NC(=O)N(C)C[C@H]1OCCCC[C@H](C)Oc2ccc(NC(=O)c3ccccc3)cc2C(=O)N([C@@H](C)CO)C[C@@H]1C	-8	-25[16.7 µM]	95*	-1	-2	-8[16.7 µM]
CC(=O)Nc1sc2c(c1C(c1ccc(F)cc1)N1CCOCC1)CCCC2 (centres undefined)	/	90*	-1	/	/	1
CC(C)C#Cc1ccc2c(c1)O[C@H](CN(C)C(=O)Cc1ccccn1)[C@H](C)CN([C@H](C)CO)S2(=O)=O	12	-9[16.7 µM]	101*	-2	-2	67[16.7 µM]
COc1cc2c(cc1OC)C(c1cccc([N+](=O)[O-])c1)NC(=O)C2 (centres undefined)	70*	1	/	6	-3	/
Cc1ccc(C(=O)Nc2cccc(C(O)c3ccccc3)c2)cc1 (centres undefined)	-5	11	/	-33*	1	/
CO[C@H]1CN(C)C(=O)c2ccc(NS(C)(=O)=O)cc2OC[C@H](C)N(Cc2cncnc2)C[C@@H]1C	2	-3[16.7 µM]	/	3	0	/
COc1ccc(C[C@@H]2CCn3cc(nn3)COCCNC2=O)cc1	2	/	/	2	/	/
Cc1ccc(C(=O)OCc2ccc3c(c2)OCO3)cc1S(=O)(=O)N1CCCCC1	-3	55*	-1	/	/	-6
COc1ccc2c3c([nH]c2c1)[C@@H](CO)N(S(C)(=O)=O)CC31CN(C(=O)c2cccnc2)C1	10	/	/	0	-1	/
Cc1cc(C)c(C)c(S(=O)(=O)Nc2ccc(C(N)=O)cc2)c1C	5	3	/	-11	3	/
CCOC(=O)[C@H]1[C@H]2COc3ccc(Br)cc3[C@@H]2N2C(=O)c3c(C)cc(C)cc3NC(=O)[C@@]12C	/	67*	-1	/	-2	-1

Assay outcomes: PubChem, Broad Institute
